# Compound activity (PubChem BioAssay)
# SENP8 block-1: inhibitors of human SENP8 protease; Q96LD8; actives 0.64% (n = 360,000); recombinant SENP8, Nedd8 substrate fluorescence; AID 602440; inhibition, % at 20 µM; in the data active = inhibition mostly above about 40%, no sharp cut-off; inactive = mostly below about 27%
# SENP8 block-2: SENP8 protease inhibition; Q96LD8; purified SENP8, Z-RLRGG-aminoluciferin cleavage, luminescence; inhibition, % at 10 µM; actives 1.2% (n = 330,000); in the data active = inhibition above about 50%
# SENP1 FRET inh: SENP1 (human) catalytic domain inhibition; Q9P0U3; inhibition, % at 10 µM; actives 0.21% (n = 360,000); recombinant SENP1 catalytic domain, CyPet-SUMO1-YPet FRET cleavage;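 active = inhibition at least 30% at 10 µM, raw YFP signal under a set limit, fluorescence ratio 0.5 to 1.5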
# Target sequence (Q9P0U3 419-644 limits assumed): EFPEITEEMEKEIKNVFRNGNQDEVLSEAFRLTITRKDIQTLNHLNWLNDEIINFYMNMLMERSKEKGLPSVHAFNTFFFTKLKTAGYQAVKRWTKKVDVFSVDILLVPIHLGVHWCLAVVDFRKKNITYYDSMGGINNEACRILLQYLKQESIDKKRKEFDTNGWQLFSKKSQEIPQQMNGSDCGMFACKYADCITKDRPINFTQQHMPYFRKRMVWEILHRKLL
#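 Test system: human SENP1 catalytic domain; medium: Tris pH 8 buffer plus EDTA, NaCl, BME, BSA, NP40, catalase; incubation: 50 min reaction at room temperature; technique: FRET, CFP and YFP emission; controls: no-enzyme low control and enzyme-plus-DMSO high control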
# SENP7 block: inhibitors of human SENP7 protease | recombinant SENP7, Z-RLRGG-aminoluciferin luminescence, 40 min | actives 1.5% (n = 330,000) | AID 434973 | inhibition, % at 5 µM | Q9BQF6;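 active = inhibition above about 50% at the single test dose, limit read from the data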
# Target sequence (Q9BQF6 706-1050 limits assumed): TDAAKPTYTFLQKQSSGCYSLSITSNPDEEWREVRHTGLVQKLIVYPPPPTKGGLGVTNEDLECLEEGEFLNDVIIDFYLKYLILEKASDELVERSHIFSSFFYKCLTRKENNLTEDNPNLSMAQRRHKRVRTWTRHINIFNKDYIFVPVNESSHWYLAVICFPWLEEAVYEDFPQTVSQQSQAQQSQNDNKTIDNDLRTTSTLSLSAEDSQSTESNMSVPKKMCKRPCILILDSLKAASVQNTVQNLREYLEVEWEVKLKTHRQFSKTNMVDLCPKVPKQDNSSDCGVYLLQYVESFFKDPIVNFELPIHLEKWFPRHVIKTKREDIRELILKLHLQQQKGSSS
# SENP6 block: inhibitors of human SENP6 protease. Q9GZR1. Recombinant SENP6 catalytic domain, aminoluciferin luminescence. inhibition, % at 10 µM. actives 1.8% (n = 330,000). AID 2599;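 active = inhibition above about 50% at the single tested dose, limit read from the data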
# SENP8 inh conf: confirmation of human SENP8 protease inhibitors; shares compounds with SENP8 block-1; purified SENP8, Nedd8-AMC/pro-Nedd8 cleavage fluorescence, 30 min; inhibition, % at 25 µM; actives 15% (n = 1,400); AID 624319; in the data active = inhibition mostly above about 39%, no sharp cut-off; inactive = mostly below about 34%
# SENP1 conf: SENP1 (human) inhibition, single concentration confirmation. shares compounds with SENP1 FRET inh. inhibition, % at 10 µM. recombinant SENP1, CyPet-SUMO1-YPet FRET cleavage. actives 34% (n = 520); in the data active = inhibition mostly above about 35%, no sharp cut-off; inactive = mostly below about 32%
# SENP1 kin conf: confirmation of human SENP1 SUMO protease inhibitors, kinetic | shares compounds with SENP1 FRET inh | recombinant SENP1, CyPet-SUMO1-YPet FRET kinetic cleavage | inhibition, % at 10 µM | actives 26% (n = 520) | AID 651690; in the data active = inhibition mostly above about 32%, no sharp cut-off; inactive = mostly below about 29%
# Numbers stand for hits; - = inactive; . = no result shown; ! = not active in a repeat. The list is not random: actives were taken first. Their share in the collection is about 2.5%.
SMILES,SENP8 block-1,SENP8 block-2,SENP1 FRET inh,SENP7 block,SENP6 block,SENP8 inh conf,others
CN(CC(=O)Nc1cccc(F)c1)C(=O)CC1CC2CCC1C2 (centres undefined),-,-,-,-,-,.,
C(=N\NC(=Nc1ccccc1)c1ccccn1)/c1ccccn1,40,-,-,-,-,-,
CC(NS(=O)(=O)c1ccc2c(c1)c(=O)n(C)c(=O)n2C)C(=O)NC1CCCCC1 (centres undefined),-,-,-,-,-,.,
CC(=O)c1ccc(NC(=O)C[n+]2cccc(C)c2)cc1,-,-,-,-,-,.,
CCN(CC)c1ccc(NC(=O)Nc2ccc(C(C)=O)cc2)cc1,-,-,-,-,-,.,
Cc1ccc(NC2=C(C(=O)c3ccccc3)N(C)S(=O)(=O)c3ccccc32)cc1,46,-,33,-,-,-,SENP1 conf=35;SENP1 kin conf=-
CC1(C(=O)Nc2ccc3nc[nH]c3c2)CCN1C(=O)c1ccccc1CCc1ccccc1 (centres undefined),-,.,-,.,.,.,
COc1ccc(-n2[nH]c(C)cc2=O)cc1,68,-,-,-,-,-,
Cc1cc(SCC(=O)c2cc(C)n(C)c2C)nc2ccccc12,-,-,-,-,-,.,
Cc1ccc(NC(=O)c2ccc(Nc3c([N+](=O)[O-])cc([N+](=O)[O-])cc3[N+](=O)[O-])cc2)cc1,42,-,-,-,-,-,
CCOc1ccc(/C=C/C(=O)Nc2ccc(OC)cc2[N+](=O)[O-])cc1,41,-,70,-,-,-,SENP1 conf=52;SENP1 kin conf=34
O=S1(=O)CC(N2CC=CC2)CN1C1CCCCC1 (centres undefined),41,.,-,.,.,36,
Nc1ccc(C2CCCc3nonc32)c2nonc12 (centres undefined),57,-,35,-,-,-,SENP1 conf=51;SENP1 kin conf=-
CCN(CC(=O)NCc1ccc(F)cc1)C(=O)c1ccc(COc2ccccc2)cc1,-,-,-,-,-,.,
O=C1/C(=C/c2ccc(O)cc2)CCc2ccc([N+](=O)[O-])cc21,-,-,-,-,-,.,
CC(=O)c1c(O)cc(O)c(C(C)=O)c1O,45,-,-,-,-,-,
COc1ccc(NC(=O)C2CC(=O)OC23CCOC(C)(C)C3)cc1 (centres undefined),42,-,-,-,-,-,
Fc1ccc(C2=Nc3cccc4cccc(c34)N2)cc1,-,-,-,-,-,.,
COc1cc2ccccc2cc1C(=O)Nc1ccc(C)cc1,-,-,-,-,-,.,
CCCN1CCc2nc(SCC(=O)Nc3ccc(C)c(Cl)c3)[nH]c(=O)c2C1,-,-,-,-,-,.,
CCOC(=O)CC(=O)Nc1ccc(C)cc1,40,-,-,-,-,-,
O=C(OCC(=O)N1CCCC1)c1cccs1,48,-,-,-,-,-,
COc1ccc(Cc2cc(NCc3ccccc3)c3ncn(C(C)C)c3c2)cc1,-,-,-,-,-,.,
Nc1nc(N)c(N=Nc2ccc(C(=O)O)cc2)c(N)n1,-,-,-,-,-,.,
CC(C)n1nnnc1SCC(=O)N(C)C1CCS(=O)(=O)C1 (centres undefined),-,-,-,-,-,.,
SMILES,SENP8 block-1,SENP8 block-2,SENP1 FRET inh,SENP7 block,SENP6 block,SENP8 inh conf,others
COc1ccccc1Cn1nnc2c(=O)[nH]c(C3CCN(C(=O)c4ccc(F)cc4)CC3)nc21,53,-,-,-,-,-,
CC(=O)Nc1ccc(C(=O)OCC(=O)Nc2c(F)cccc2F)cc1,-,-,-,-,-,.,
CC(=O)C1=C(C)NC2(O)c3ccccc3C(=O)C12O (centres undefined),66,-,-,-,-,53,
CC(=O)N1CCN(c2ccc(NC(=O)c3ccc(N4CCCC4)c([N+](=O)[O-])c3)cc2Cl)CC1,-,-,-,-,-,.,
c1cc(Nc2cccc3nccnc23)c2nccnc2c1,-,-,52,-,-,.,SENP1 conf=61;SENP1 kin conf=41
Cc1ccc(N(C(=O)c2csnn2)C(C(=O)NC2CCCC2)c2cccnc2)c(C)c1 (centres undefined),-,-,-,-,-,.,
COc1ccc(OC)c(NC(=O)COC(=O)c2n[nH]c3ccccc23)c1,-,-,-,-,-,.,
CSc1cc(C)n(-c2ccc(Cl)cc2)c(=S)c1C(C)=O,42,-,-,-,-,-,
Nc1ccc(C(=O)O)cc1,-,-,-,-,-,.,
O=C(Nc1ccnn1C1CCN(C2CCCC2)CC1)c1ccccc1,-,-,-,-,-,.,
CCC(CC)C(=O)Nc1cc(C)cc(C)c1,-,-,-,-,-,.,
O=C(CSc1ccccn1)c1ccc(F)cc1,-,-,-,-,-,.,
COc1ccnc(Oc2ccc(C)cc2C)c1C#N,-,-,-,-,-,.,
O=c1cc(-c2ccc(Cl)cc2)[nH][nH]1,43.1,-,-,-,-,-,
C/C(=N/NC(=O)CNC(=O)c1ccncc1)c1ccco1,-,-,-,-,-,.,
Cc1nc2ccc(NS(=O)(=O)c3ccc(F)c(F)c3F)cc2s1,-,-,-,-,-,.,
CCCCc1ccc(NC(=S)Nc2ccc(Nc3ccc(OC)cc3)cc2)cc1,42,-,-,-,-,-,
CN1C[C@H](C(=O)N[C@]2(C)O[C@@]3(O)[C@@H]4CCCN4C(=O)[C@H](Cc4ccccc4)N3C2=O)CC2c3cccc4[nH]cc(c34)C[C@H]21 (some centres undefined),-,-,34!,-,-,.,SENP1 conf=-;SENP1 kin conf=-
O=C(c1ccccc1)[C@@H]1[C@@H](C(=O)c2ccc(F)cc2)[C@@]2(C(=O)Nc3ccccc32)[C@H]2c3ccccc3C=CN12,54,-,-,-,64,66,
CC(=O)C1=C(C)N=c2s/c(=C/c3ccc4c(c3)OCO4)c(=O)n2C1c1ccc(N(C)C)cc1 (centres undefined),-,.,65,.,.,.,SENP1 conf=-;SENP1 kin conf=-
CCN1CCN(c2ccc(NC(=O)c3cc(S(=O)(=O)N4CCCC4)ccc3Cl)cc2)CC1,-,-,-,-,-,.,
CC1=C(C)C(=O)N(c2ccccn2)C1=O,-,-,-,-,-,.,
N/C(=N\OC(=O)CCCc1ccccc1)c1ccccc1,-,-,-,-,-,.,
COC(=O)c1sc(NC(=O)c2ccc([N+](=O)[O-])o2)c(C#N)c1C,42,-,-,-,-,-,
COC(=O)CCC(=O)OC1(C)C(=O)C=C2C=C3CCCN3C=C2C1=O (centres undefined),53,-,-,-,-,47,
Cc1ccc(N=C2N=C(N)c3ccccc32)c(C)c1,42,-,-,-,-,-,
O=C1C=C(O)c2cccc3cccc1c23,-,-,45,-,-,.,SENP1 conf=66;SENP1 kin conf=42
Cc1nc(CS(=O)(=O)c2ccccn2)sc1C(=O)NNC(=O)c1c(F)cccc1Cl,42,-,-,-,-,-,
